Measured values published in ChEMBL document CHEMBL4017460, “A Tobramycin Vector Enhances Synergy and Efficacy of Efflux Pump Inhibitors against Multidrug-Resistant Gram-Negative Bacteria” (J Med Chem, 2017).
Calls of active or inactive are those of the source. The calls are words filed in the database; no cut-off is given here.

Experiments:
Klebsiella pneumoniae [1] = experiment: Inhibition of RND efflux pump in Klebsiella pneumoniae isolate 116381 assessed as potentiation of minocycline-induced antibacterial activity by measuring fold reduction in minocycline MIC at 8 ug/ml after 18 to 24 hrs by microbroth dilution assay
In short: (§1)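 Absolute minocycline MIC taken from checkerboard broth dilution with a fixed 8 μg/mL adjuvant. Inoculum was a 0.5 McFarland saline suspension diluted 1:50 in MHB, incubated 37 °C for 18 h. MIC is the lowest concentration with no growth.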

[2] = test system: Pseudomonas aeruginosa PAO1; experiment: Inhibition of RND efflux pump in Pseudomonas aeruginosa PAO1 assessed as potentiation of minocycline-induced antibacterial activity at 8 ug/ml after 18 to 24 hrs by checker board assay
In short: (§2)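 Checkerboard in MHB: antibiotic 2-fold diluted along one axis, test agent 2-fold diluted along the other. Overnight culture standardized to 0.5 McFarland in saline, diluted 1:50 in MHB, added to wells, incubated 37 °C for 18 h. MIC is the lowest concentration with no growth. FIC = MIC in combination / MIC alone; FIC index = sum of both FICs.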

[3] = test system: Pseudomonas aeruginosa PAO1; experiment: Inhibition of RND efflux pump in Pseudomonas aeruginosa PAO1 assessed as potentiation of doxycycline-induced antibacterial activity by measuring fold reduction in doxycycline MIC at 8 ug/ml after 18 to 24 hrs by microbroth dilution assay relative to doxycycline alone
In short: (§3)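 Checkerboard broth microdilution: antibiotic 2-fold diluted along one axis, adjuvant 2-fold diluted along the other. Overnight culture standardized to 0.5 McFarland in saline, diluted 1:50 in MHB, added to wells, 37 °C for 18 h. MIC is the lowest concentration with no growth. FIC = MIC in combination / MIC alone; FICI = sum of the two FICs; FICI ≤0.5 is synergy.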

Pseudomonas aeruginosa [4] = experiment: Antibacterial activity against Pseudomonas aeruginosa isolate 101885 after 18 to 24 hrs by microbroth dilution assay; assay type: functional; in short: as §3
Pseudomonas aeruginosa [5] = experiment: Inhibition of RND efflux pump in Pseudomonas aeruginosa isolate P259-96918 assessed as potentiation of minocycline-induced antibacterial activity at 8 ug/ml after 18 to 24 hrs by checker board assay; in short: as §2
Pseudomonas aeruginosa [6] = experiment: Inhibition of RND efflux pump in Pseudomonas aeruginosa isolate P259-96918 assessed as potentiation of minocycline-induced antibacterial activity by measuring minocycline MIC at 8 ug/ml after 18 to 24 hrs by microbroth dilution assay (reference value: 32 ug/ml); in short: as §1
Pseudomonas aeruginosa [7] = experiment: Inhibition of RND efflux pump in Pseudomonas aeruginosa isolate P260-97103 assessed as potentiation of minocycline-induced antibacterial activity at 0.25 times antibacterial MIC after 18 to 24 hrs by checker board assay; in short: as §2
Pseudomonas aeruginosa [8] = experiment: Inhibition of RND efflux pump in Pseudomonas aeruginosa isolate P260-97103 assessed as potentiation of minocycline-induced antibacterial activity by measuring minocycline MIC at 0.25 times antibacterial MIC after 18 to 24 hrs by microbroth dilution assay (reference value: 8 to 16 ug/ml); in short: as §3
Pseudomonas aeruginosa [9] = experiment: Antibacterial activity against Pseudomonas aeruginosa isolate P262-101856 after 18 to 24 hrs by microbroth dilution assay; assay type: functional; in short: as §3
Pseudomonas aeruginosa [10] = experiment: Inhibition of RND efflux pump in Pseudomonas aeruginosa isolate P262-101856 assessed as potentiation of minocycline-induced antibacterial activity at 8 ug/ml after 18 to 24 hrs by checker board assay; in short: as §2
Pseudomonas aeruginosa [11] = experiment: Inhibition of RND efflux pump in Pseudomonas aeruginosa isolate P262-101856 assessed as potentiation of minocycline-induced antibacterial activity by measuring minocycline MIC at 8 ug/ml after 18 to 24 hrs by microbroth dilution assay (reference value: 128 to 256 ug/ml); in short: as §1
Pseudomonas aeruginosa [12] = experiment: Inhibition of RND efflux pump in colistin-resistant Pseudomonas aeruginosa isolate 101243 assessed as potentiation of minocycline-induced antibacterial activity by measuring minocycline MIC at 8 ug/ml after 18 to 24 hrs by microbroth dilution assay (reference value: 32 ug/ml); in short: as §3
Pseudomonas aeruginosa [13] = experiment: Inhibition of RND efflux pump in Pseudomonas aeruginosa isolate P259-96918 assessed as potentiation of minocycline-induced antibacterial activity by measuring fold reduction in minocycline MIC at 8 ug/ml after 18 to 24 hrs by microbroth dilution assay; in short: as §3
Pseudomonas aeruginosa [14] = experiment: Inhibition of RND efflux pump in Pseudomonas aeruginosa isolate P260-97103 assessed as potentiation of minocycline-induced antibacterial activity by measuring fold reduction in minocycline MIC at 0.25 times antibacterial MIC after 18 to 24 hrs by microbroth dilution assay; in short: as §3
Pseudomonas aeruginosa [15] = experiment: Inhibition of RND efflux pump in Pseudomonas aeruginosa isolate P262-104354 assessed as potentiation of minocycline-induced antibacterial activity by measuring fold reduction in minocycline MIC at 0.25 times antibacterial MIC after 18 to 24 hrs by microbroth dilution assay; in short: as §3
Enterobacter cloacae [16] = experiment: Inhibition of RND efflux pump in Enterobacter cloacae isolate 117029 assessed as potentiation of minocycline-induced antibacterial activity by measuring fold reduction in minocycline MIC at 8 ug/ml after 18 to 24 hrs by microbroth dilution assay; in short: as §1
Enterobacter cloacae [17] = experiment: Inhibition of RND efflux pump in Enterobacter cloacae isolate 117029 assessed as potentiation of minocycline-induced antibacterial activity at 8 ug/ml after 18 to 24 hrs by microbroth dilution assay; in short: as §2
Klebsiella pneumoniae [18] = experiment: Antibacterial activity against Klebsiella pneumoniae isolate 116381 after 18 to 24 hrs by microbroth dilution assay; assay type: functional; in short: as §2
Enterobacter cloacae [19] = experiment: Antibacterial activity against Enterobacter cloacae isolate 117029 after 18 to 24 hrs by microbroth dilution assay; assay type: functional; in short: as §2
Pseudomonas aeruginosa [20] = experiment: Induction of cytoplasmic membrane depolarization in Pseudomonas aeruginosa PAO1 by DiSC3(5) dye based fluorescence assay; assay type: functional
In short: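 Cytoplasmic membrane depolarization in P. aeruginosa PAO1, monitored by DiSC3(5) fluorescence across a range of compound concentrations. Colistin served as positive control.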

[21] = test system: Pseudomonas aeruginosa PAO1; experiment: Inhibition of RND efflux pump in Pseudomonas aeruginosa PAO1 assessed as potentiation of chloramphenicol-induced antibacterial activity […] by microbroth dilution assay
[22] = test system: Pseudomonas aeruginosa PAO1; experiment: Inhibition of RND efflux pump in Pseudomonas aeruginosa PAO1 assessed as potentiation of trimethoprim-induced antibacterial activity […] by microbroth dilution assay
[23] = test system: Pseudomonas aeruginosa PAO1; experiment: Inhibition of RND efflux pump in Pseudomonas aeruginosa PAO1 assessed as potentiation of vancomycin-induced antibacterial activity […] by microbroth dilution assay
Pseudomonas aeruginosa [24] = experiment: Reduction in flagellum-dependant motility in Pseudomonas aeruginosa PAO1 after 20 hrs by swimming motility test; assay type: functional
In short: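 PAO1 flagellum-dependent swimming motility on swimming plates containing sub-MIC compound, compared with plates without compound.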

Pseudomonas aeruginosa [25] = experiment: Potentiation of minocycline-induced antibacterial activity against mexAB-oprM/mexCD-oprJ/mexEF-oprN/mexXY/mexJK/opmH deficient Pseudomonas aeruginosa PAO750 after 18 to 24 hrs by microbroth dilution assay; assay type: functional
[26] = test system: Pseudomonas aeruginosa PAO1; experiment: Inhibition of RND efflux pump in Pseudomonas aeruginosa PAO1 assessed as increase in tetracycline uptake measured at 1 min interval for 30 mins by fluorescence assay
In short: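 Tetracycline uptake assay in P. aeruginosa PAO1: enhancement of tetracycline fluorescence as it enters cells, monitored with compound present at several concentrations.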

[27] = test system: Pseudomonas aeruginosa PAO1; experiment: Inhibition of RND efflux pump in Pseudomonas aeruginosa PAO1 assessed as potentiation of gentamicin-induced antibacterial activity after 18 to 24 hrs by checker board assay; in short: as §2

SMILES	fold change (FC) (Klebsiella pneumoniae [1])	fractional inhibitory concentration index (FICI) [2]	fold change (FC) [3]	MIC (Pseudomonas aeruginosa [4]) [µg/mL]	fractional inhibitory concentration index (FICI) (Pseudomonas aeruginosa [5])	MIC (Pseudomonas aeruginosa [6]) [µg/mL]	fractional inhibitory concentration index (FICI) (Pseudomonas aeruginosa [7])	MIC (Pseudomonas aeruginosa [8]) [µg/mL]	MIC (Pseudomonas aeruginosa [9]) [µg/mL]	fractional inhibitory concentration index (FICI) (Pseudomonas aeruginosa [10])	MIC (Pseudomonas aeruginosa [11]) [µg/mL]	MIC (Pseudomonas aeruginosa [12]) [µg/mL]	fold change (FC) (Pseudomonas aeruginosa [13])	fold change (FC) (Pseudomonas aeruginosa [14])	fold change (FC) (Pseudomonas aeruginosa [15])	fold change (FC) (Enterobacter cloacae [16])	fractional inhibitory concentration index (FICI) (Enterobacter cloacae [17])	MIC (Klebsiella pneumoniae [18]) [µg/mL]	MIC (Enterobacter cloacae [19]) [µg/mL]	Activity (Pseudomonas aeruginosa [20])	further results
Cl.Cl.Cl.Cl.Cl.Cl.NC[C@H]1O[C@H](O[C@H]2[C@H](OCCCCCCCCCCCCN3CC[C@@H](c4ccc(F)cc4)[C@H](COc4ccc5c(c4)OCO5)C3)[C@@H](O[C@H]3O[C@H](CO)[C@@H](O)[C@H](N)[C@H]3O)[C@H](N)C[C@@H]2N)[C@H](N)C[C@@H]1O	4 to 256	0.19	8 to 64	32	0.02	0.5	0.19	< 1	32	0.13	1	1	8 to 256	8 to 256	8 to 256	4 to 256	0.02 to 0.14	> 32	> 32	Dose-dependent effect	fractional inhibitory concentration index (FICI) [21]: < 0.1; fractional inhibitory concentration index (FICI) [22]: < 0.1; fractional inhibitory concentration index (FICI) [23]: < 0.15; Activity (Pseudomonas aeruginosa [24]): Dose-dependent effect; Activity (Pseudomonas aeruginosa [25]): inactive; inhibition [26]: Dose-dependent effect; fractional inhibitory concentration index (FICI) [27]: > 1.5
Cl.Cl.Cl.Cl.Cl.Cl.Cl.NC[C@H]1O[C@H](O[C@H]2[C@H](OCCCCCCCCCCCCN3CCN(Cc4cccc5ccccc45)CC3)[C@@H](O[C@H]3O[C@H](CO)[C@@H](O)[C@H](N)[C@H]3O)[C@H](N)C[C@@H]2N)[C@H](N)C[C@@H]1O	4 to 256	0.19	8 to 64	256	0.02	< 0.5	0.25	0.5	64	0.09	4	1	8 to 256	8 to 256	8 to 256	4 to 256	0.03 to 0.16	> 32	> 32	Dose-dependent effect	fractional inhibitory concentration index (FICI) [21]: < 0.1; fractional inhibitory concentration index (FICI) [22]: < 0.1; fractional inhibitory concentration index (FICI) [23]: < 0.15; Activity (Pseudomonas aeruginosa [24]): Dose-dependent effect; Activity (Pseudomonas aeruginosa [25]): inactive; inhibition [26]: Dose-dependent effect; fractional inhibitory concentration index (FICI) [27]: > 1.5
